In the library only some 4.1% were active in any assay of this set; here they are far more common.
KCNQ1 act = potentiators or activators of KCNQ1 channel, primary screen, cell-based, thallium flux, high-throughput; CHO-K1 KCNQ1, thallium flux FluxOR fluorescence; active compounds read high; Potassium voltage-gated channel subfamily KQT member 1 (Homo sapiens), P51787; B-score at 10 µM; hit rate 0.35% among 310,000;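 active means fluorescence ratio B-score, a plate-corrected score, at least three library SD, with initial intensity B-score within 5 SD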
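System: CHO-K1 cells stably expressing KCNQ1 / Medium: assay buffer for compound exposure, DMSO matched across wells / Reagent: thallium- and potassium-containing depolarizing buffer / Compound: one concentration, matched DMSO / Incubation: 20 min compound pretreatment at room temperature / Measured by: kinetic FluxOR fluorescence, 10 s baseline plus 110 s post-stimulus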
KCNK3 inh = human KCNK3 channel inhibitors, primary screen, CHO cells, FluxOR thallium flux, B-score | FluxOR fluorescence; active compounds read low | B-score at 10 µM | hit rate 0.84% among 340,000;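 active means B-score under library mean minus 4 SD, starting fluorescence ratio at most library mean plus 5 SD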;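 further: more negative B-score means stronger inhibition of thallium flux through KCNK3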
KCNQ1 block = inhibitors of human KCNQ1 channel, primary screen, cell-based, thallium flux, high-throughput; Potassium voltage-gated channel subfamily KQT member 1 (Homo sapiens), P51787; CHO-K1 KCNQ1, FluxOR thallium flux fluorescence; active compounds read high; B-score at 10 µM; hit rate 1.3% among 310,000; AID 2642, 2010;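 active means compounds whose thallium flux B-score, printed positive for inhibition, exceeds three library SD while starting fluorescence stays within three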;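 further: channel opened by potassium depolarization with thallium stimulus after 20 min compound exposure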
hERG protect = hERG rescue from dofetilide block, primary screen, cell-based, CHO-hERG, FluxOR thallium flux, dofetilide IC70 | dofetilide IC70 present | activation (rescue from dofetilide block), less the hit threshold, % at 10 µM | hit rate 0.51% among 310,000;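 active means activation above the mean of controls blocked by dofetilide plus 5 SD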;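 further: thallium influx through hERG after potassium depolarization seen as dye fluorescence rise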
Cl transport mod = KCC2 cotransporter modulators, thallium flux, primary screen, cell-based, HEK293 KCC2, FluoZin-2 fluorescence, MLSMR; Solute carrier family 12 member 5 (Homo sapiens), Q9H2X9; KCC2 cells, thallium flux FluoZin-2 fluorescence; B-score of Tl+ flux slope (higher = more flux/activation; lower = inhibition) at 10 µM; hit rate 2.2% among 190,000;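 active means thallium flux slope and its plate-corrected score both differing from the plate sample mean at a set confidence after two filtering rounds, in either direction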;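 further: slope of fluorescence scaled to starting intensity during 10 to 20 s after thallium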
KCNK9 block = KCNK9 potassium channel inhibitors, primary screen, HEK293 cells, thallium flux | Potassium channel subfamily K member 9 (Homo sapiens), Q9NPC2 | FluxOR thallium flux fluorescence; active compounds read low | B-score at 10 µM | hit rate 1.2% among 310,000;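 active means ratio B-score over 3 SD below the library mean, with starting fluorescence within 5 SD of its mean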;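 further: negative B-score means less thallium flux so channel inhibition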
Target sequence (Q9NPC2 whole entry, looked up): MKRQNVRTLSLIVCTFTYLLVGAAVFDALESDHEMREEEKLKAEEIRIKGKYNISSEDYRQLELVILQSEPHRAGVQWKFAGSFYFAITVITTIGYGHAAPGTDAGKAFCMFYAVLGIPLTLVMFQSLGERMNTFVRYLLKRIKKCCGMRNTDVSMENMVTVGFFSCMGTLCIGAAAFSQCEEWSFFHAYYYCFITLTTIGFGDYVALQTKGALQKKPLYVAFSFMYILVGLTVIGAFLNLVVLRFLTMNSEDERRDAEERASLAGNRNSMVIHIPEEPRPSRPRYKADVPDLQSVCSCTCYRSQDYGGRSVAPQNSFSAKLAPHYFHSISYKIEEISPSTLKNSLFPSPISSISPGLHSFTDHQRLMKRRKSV
KCNK9 block conf = KCNK9 potassium channel inhibitors, confirmation, HEK293 cells, thallium flux, duplicate; shares compounds with KCNK9 block; FluxOR thallium flux fluorescence; inhibition, % at 10 µM; hit rate 43% among 4,900; AID 492992, 2010;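 active means thallium signal inhibited by more than 5 SD of the compound-free buffer control wells, on both duplicate plates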
Kir21 sel = mouse Kir2.1 channel inhibition, confirmation, selectivity assay for KCNK9 modulator project, cell-based, HEK293, thallium flux. shares compounds with KCNK9 block. Kir2.1 cells, FluxOR thallium flux fluorescence. inhibition, % at 10 µM. hit rate 4% among 4,900. AID 492993, 2010;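 active means thallium signal drop more than 5 SD beyond the mean of the no-compound control wells, seen in both duplicate plates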;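 further: signal is fluorescence rise after thallium addition divided by baseline fluorescence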
KCNK9 uninduced = thallium flux in non-induced HEK293 cells, confirmation, counter-screen for KCNK9 inhibitor project, cell-based, second counter screen, non-induced KCNK9-HEK293. inhibition, % at 10 µM. hit rate 40% among 4,900. shares compounds with KCNK9 block. FluxOR thallium flux. AID 492997, 2010;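 active means thallium signal drop beyond 5 SD of the untreated control mean, on both duplicate plates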
Hits are given with their value; . = inactive; / = no result given.

SMILES	KCNQ1 act	KCNK3 inh	KCNQ1 block	hERG protect	Cl transport mod	KCNK9 block	KCNK9 block conf	Kir21 sel	KCNK9 uninduced
O=c1ccc2c(o1)/C(=C/C=C(Cl)Cl)CCC2	.	.	.	.	.	-12.4	41.5%	.	35.5%
COC(=O)c1ccccc1NC(=O)C1CCCN(S(=O)(=O)c2ccccc2)C1 (centres undefined)	.	.	.	.	.	.	.	.	.
O=C(CSCc1ccccc1)NCCc1ccc(F)cc1	.	.	.	.	/	.	/	/	/
O=C(c1ccccc1)c1ccccc1NC(=O)C1CCCN1Cc1ccccc1 (centres undefined)	.	.	.	.	.	-9.47	58.5%	.	38.5%
C[C@H](NC(=O)Cc1cccc2ccccc12)C(=O)N1CCOCC1	/	.	/	/	/	/	/	/	/
COC(=O)c1cc(NC(=O)Nc2cc(OC)ccc2OC)cc(C(=O)OC)c1	.	.	.	.	.	-10.6	31.0%	.	.
O=C(/C=C/c1ccc(OC2CSC2)cc1)c1ccccc1	.	.	.	.	.	-16	42%	.	28%
COc1ccc(NC(=O)CCSc2ccc(C)cc2)cc1S(=O)(=O)Nc1ccccc1Cl	.	.	.	.	.	.	.	.	.
CCS(=O)(=O)C1=NN2C(=N)/C(=C\c3ccc(OS(=O)(=O)c4ccccc4)cc3)C(=O)N=C2S1	.	.	.	.	/	.	/	/	/
CN(C(=O)c1ccc(NC(=O)Cc2ccc(NC(=O)C3CCN(S(=O)(=O)c4cccc([N+](=O)[O-])c4)CC3)cc2)cc1)C1CCCC1	/	.	/	/	/	/	/	/	/
O=C(CSc1ccc2ccccc2n1)c1ccc2c(c1)OCO2	.	.	.	.	/	-8.31	39.0%	.	36.5%
COc1ccc2c(c1)CCC/C2=N/OC(=O)c1ccccc1OC	.	.	.	.	.	-12	62%	.	.
COc1ccc(NC(=O)c2cc(S(=O)(=O)NCC3COc4ccccc4O3)ccc2F)cc1 (centres undefined)	.	.	.	.	.	.	/	/	/
CCOc1cc(/C=N/NC(=O)CN2CCCCC2)ccc1OCc1ccccc1	.	.	.	.	.	.	/	/	/
O=C1CCN(CC2CCCCC2)C=C1C(=O)c1ccccc1	/	.	/	/	/	/	/	/	/
COC(=O)CNC(c1ccccc1)c1cc(Br)ccc1NC(=O)CNC(=O)OCc1ccccc1 (centres undefined)	.	.	.	.	.	-15	64%	.	32%
CCOC(=O)C1=C(COC(=O)/C=C/c2cccc(F)c2)NC(=O)NC1C (centres undefined)	/	.	/	/	/	/	/	/	/
C/C(CCC(C)C)=N\NS(=O)(=O)c1ccc(C)c([N+](=O)[O-])c1	.	.	.	.	.	-8.9	64%	.	41%
CCC1=NN(C(=O)COc2ccccc2)C(O)(c2ccc(Br)cc2)C1 (centres undefined)	.	.	.	.	.	-17	52%	.	35%
Cc1ccc(NC(=O)c2cccs2)cc1	.	.	.	.	.	.	/	/	/
CCC(C)n1c(SCC(=O)Nc2ccccc2C(F)(F)F)nc2ccsc2c1=O (centres undefined)	.	.	.	.	.	-8.94	26.0%	.	26.5%
COc1ccc(S(=O)(=O)NC(CC(C)C)C(=O)NC(C)c2cccs2)cc1 (centres undefined)	/	.	/	/	/	/	/	/	/
COc1ccc(CNCC(O)(c2ccc(F)cc2)c2ccc(F)cc2)cc1OC	.	.	.	.	/	.	/	/	/
CCC(=O)N(CCC(c1ccc(C)cc1)c1ccco1)Cc1ccco1 (centres undefined)	.	.	.	.	.	-15.6	67.5%	.	45.5%
CCOC(=O)C1=C(C)NC(=S)NC1c1ccc(-c2cccc(Cl)c2C)o1 (centres undefined)	.	.	.	.	.	-8.56	.	.	.
SMILES	KCNQ1 act	KCNK3 inh	KCNQ1 block	hERG protect	Cl transport mod	KCNK9 block	KCNK9 block conf	Kir21 sel	KCNK9 uninduced
CCCCNC(=O)CCc1c(C)nc2nc(-c3cc(OC)cc(OC)c3)nn2c1C	.	.	.	.	.	.	/	/	/
CC(C)CSc1nc(N2CCOCC2)c2c(c1C#N)CC(C)(C)SC2	/	.	/	/	/	/	/	/	/
Cc1ccc(Sc2c(CO)c(-c3ccccc3)nn2C)cc1	.	.	.	.	.	.	/	/	/
Cc1ccc(Cc2ccccc2C(=O)O)cc1	/	.	/	/	/	/	/	/	/
O=C(Nc1cccc(-c2cn3ccccc3n2)c1)c1cccs1	.	.	.	.	.	-8.52	52.0%	.	.
O=C(NNC(=O)c1ccccn1)c1cccc([N+](=O)[O-])c1	.	.	.	.	.	.	/	/	/
O=C(Nc1cccn(Cc2c(Cl)cccc2Cl)c1=O)c1c(Cl)cccc1Cl	.	.	.	.	.	-10	54%	.	.
Cc1ccc(S(=O)(=O)Oc2ccc(/C=C3\C(=N)N4N=C(S(C)(=O)=O)SC4=NC3=O)cc2)cc1	.	.	.	.	/	.	.	.	.
COC(=O)c1cccc(C23CC4(C2)[C@H](CN(C)[C@@H]4c2ccccc2)C3c2ccccc2)c1 (some centres undefined)	.	.	.	.	.	.	/	/	/
COc1cccc(CN(C)C(=O)c2ccc(NS(=O)(=O)c3ccc4[nH]c(=O)[nH]c4c3)cc2)c1OC	.	.	.	.	/	.	/	/	/
CCCCn1c(-c2cccc3ccccc23)nc2cc3[nH]c(=O)c(C(C)C)nc3cc21	.	.	.	.	/	-11.1	54.0%	.	.
COC(=O)c1sccc1NC(=O)c1cc(-c2cc(C)ccc2C)nc2ccccc12	.	.	.	.	/	.	/	/	/
COc1cccc(C(=O)Nc2ccc3[nH]ncc3c2)c1	.	.	.	.	/	.	/	/	/
S=C(c1cccs1)N1CCN(c2ccccc2)CC1	/	.	/	/	/	/	/	/	/
